# In the library only some 3.5% were active in any assay of this set; here they are far more common.
# FXIIa inh = human FXIIa protease inhibitors, primary screen, biochemical, 1536-well | purified FXIIa, Boc-QGR-AMC fluorogenic substrate, 2 h | AID 800, 2007 | 220,000 compounds, 0.3% hits | inhibition, % at 5 µM | Coagulation factor XII (Homo sapiens), P00748; in the data active = inhibition above about 40%;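 also: 0% = enzyme with no compound and 100% = blank without enzyme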
# Target sequence (P00748 20-372 limits assumed): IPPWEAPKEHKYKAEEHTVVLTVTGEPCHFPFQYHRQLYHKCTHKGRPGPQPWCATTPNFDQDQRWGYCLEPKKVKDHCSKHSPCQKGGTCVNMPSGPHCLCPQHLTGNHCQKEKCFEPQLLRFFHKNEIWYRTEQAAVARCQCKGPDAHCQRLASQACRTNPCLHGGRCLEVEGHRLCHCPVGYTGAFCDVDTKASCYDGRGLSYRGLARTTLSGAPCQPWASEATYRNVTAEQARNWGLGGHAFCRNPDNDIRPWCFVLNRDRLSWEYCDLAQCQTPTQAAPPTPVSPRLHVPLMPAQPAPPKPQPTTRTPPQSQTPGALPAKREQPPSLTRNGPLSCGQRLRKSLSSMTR
# Target sequence (P00748 373-615 limits assumed): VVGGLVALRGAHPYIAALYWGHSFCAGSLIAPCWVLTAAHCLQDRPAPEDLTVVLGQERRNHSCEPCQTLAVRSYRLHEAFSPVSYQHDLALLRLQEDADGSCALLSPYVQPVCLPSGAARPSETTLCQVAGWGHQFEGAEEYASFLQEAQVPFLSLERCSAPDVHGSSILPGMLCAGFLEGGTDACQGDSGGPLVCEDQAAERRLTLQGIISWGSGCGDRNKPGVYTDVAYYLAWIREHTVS
# AHR act = AHR activators, primary screen, cell-based, luminescence, luciferase reporter, human | activation, % at 5 µM | 320,000 compounds, 2.5% hits | AHR-responsive luciferase reporter cells | Aryl hydrocarbon receptor (Homo sapiens), P35869; in the data active = activation above about 47%;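 also: 0% = vehicle wells and 100% = reference agonist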
# hK5 inh = human KLK5 protease inhibitors, primary screen, biochemical, 1536-well; inhibition, % at 5 µM; recombinant hK5, fluorogenic AMC substrate cleavage; Kallikrein-5 (Homo sapiens), Q9Y337; 210,000 compounds, 0.59% hits;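 active = inhibition of 40% or more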;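 also: 0% = enzyme controls without compound and 100% = no-enzyme blanks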
# thrombin 1536 = human alpha-thrombin inhibitors, primary screen, counter-screen for coagulation protease inhibitor project, biochemical, 1536-well, fluorogenic AMC substrate. Boc-VPR-AMC fluorogenic substrate cleavage. inhibition, % at 5 µM. 220,000 compounds, 0.26% hits. AID 1046, 2008;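 active = inhibition at or above 40%; inactive = inhibition below 40%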;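 also: 0% = enzyme with no compound and 100% = wells without enzyme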
#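 Test system: human alpha-thrombin; medium: pH 7.5 Tris-saline with Tween 20; times: reaction at room temperature; signal: AMC fluorescence at 355 nm excitation and 460 nm emission; also added: Boc-VPR-AMC substrate, 15 µM final; dosing: one concentration per compound, 5 µM, with 0.2% DMSO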
# FXIa inh 1536 = human FXIa protease inhibitors, primary screen, biochemical, 1536-well; purified FXIa, Boc-Glu-Ala-Arg-AMC fluorogenic substrate; AID 798, 2007; Coagulation factor XI (Homo sapiens), P03951; 220,000 compounds, 0.14% hits; inhibition, % at 5 µM;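 active = inhibition of at least 40%; inactive = inhibition below 40%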;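 also: fluorescence of freed AMC excited at 355 nm; 0% = enzyme without compound and 100% = no enzyme blank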
# STAT3 act = IL-6 driven STAT3 reporter potentiators, primary screen, U3A cells, luciferase, luminescence, MLSCN library | IL-6 STAT3-luciferase reporter; 100% = signal with IL-6 EC80 alone | activation (% of control), % at 5.6 µM | 190,000 compounds, 0.91% hits | AID 871, 2007;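 active = activation above the screen-wide mean of compound activation plus 3 SD, cut at about 130% in these data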;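 also: 0% = background luminescence of wells with medium and substrate only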
#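 Material: human U3A cells carrying STAT3-luciferase construct. Measured by: reporter luminescence signal. Timing: compound 1 h, then IL-6 6 h at 37 °C.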
# The depositor's hits bear a star; nt = not tested or not shown.
SMILES,FXIIa inh,AHR act,hK5 inh,thrombin 1536,FXIa inh 1536,STAT3 act
CNc1cc([N+](=O)[O-])ccc1N/C=C/C(=O)c1ccc2c(c1)OCO2,11,29,-2,1,13,135*
N/C(=N\OC(=O)c1ccccc1Cl)c1ccc(Cl)cc1,14,57*,4,0,0,126
Cc1cc(C(=O)Nc2ccc(F)cc2F)on1,nt,-4,nt,nt,nt,nt
O=C(c1c(O)c2ccccc2oc1=O)C1CCC1,17,8,3,5,2,97
CSc1ccccc1OCc1cc(C(=O)NC(C)Cc2cccc(C)n2)no1 (stereo unspecified),nt,53*,nt,nt,nt,nt
COc1ccc(-c2nn(-c3ccccc3)cc2C(=O)OCC(=O)c2ccc(C)c([N+](=O)[O-])c2)cc1,6,2,-7,1,3,94
Cc1cc(C)nc(/N=C(\N)Nc2cccc([N+](=O)[O-])c2)n1,-3,52*,-8,-9,-12,100
CCC1=[N+](CC(=O)c2ccc(Br)cc2)CCn2c(C)ccc21,10,73*,4,-7,2,nt
O=C1N=C2N(CCN3CCCCC3)c3ccccc3N2/C1=C\c1ccc([N+](=O)[O-])o1,6,nt,-9,-9,-3,100
Clc1ccccc1-c1csc(Nc2cccnc2)n1,5,68*,-1,-1,-3,nt
Cc1ccc(CNc2ccc3c(c2)nc(C)n3C)cc1,nt,57*,nt,nt,nt,nt
O=c1oc2ccccc2cc1-c1cn2ccccc2n1,1,76*,-5,-15,-7,20
Cc1cc(/C=C2/NC(=O)N(Cc3ccccc3F)C2=O)c(C)n1C,13,76*,-11,0,11,98
COc1ccc(Cl)cc1NC(=O)c1[nH]c(C)c(C(C)=O)c1C,nt,68*,nt,nt,nt,nt
CCOc1ccc(S(=O)(=O)NC2=NCCCCC2)cc1,nt,-1,nt,nt,nt,nt
CCc1nc(OCCN(C)C)c2oc3ccccc3c2n1,21,10,43*,22,21,103
CC1CCCC(NC(=O)c2ccc3c(c2)OCO3)C1C (stereo unspecified),nt,70*,nt,nt,nt,nt
Fc1ccc(NC(=S)Nc2cccnc2)cc1Cl,1,19,-6,-7,-4,91
Cn1c(=O)c(C(=O)Nc2ncccc2O)c(O)c2ccccc21,10,77*,4,6,6,104
Cn1c2ccccc2c2ncn(Cc3ccco3)c(=O)c21,10,17,-10,-3,-4,106
O=C(OCCNc1nc(-c2ccccc2)nc2ccccc12)c1cccnc1,6,48*,15,-6,-2,104
Cc1noc(C)c1NC(=O)N(C)C[C@H]1Oc2ccc(NC(=O)Nc3ccc(C(F)(F)F)cc3)cc2C(=O)N([C@H](C)CO)C[C@@H]1C,nt,0,nt,nt,nt,nt
Cc1cccc(C(C)C)c1NC(=O)Cc1ccc(S(=O)(=O)N2CCOCC2)s1,nt,2,nt,nt,nt,nt
Cc1nc(NC(=O)CSc2nnnn2Cc2ccccc2)sc1C,16,65*,31,14,9,105
C(=N\Nc1nc(-c2ccccc2)cs1)/c1ccco1,10,110*,-6,-6,4,95
SMILES,FXIIa inh,AHR act,hK5 inh,thrombin 1536,FXIa inh 1536,STAT3 act
Cc1cc(=O)[nH]c2c1c(C)nn2C1CCCC1,-1,-1,54*,3,-1,92
COc1ccc(C(=O)N=c2sc3c(C)ccc(OC)c3n2C)cc1,19,56*,-7,-4,17,106
Cc1ccc(C)c(Nc2c([N+](=O)[O-])c(=O)oc3ccccc23)c1,8,8,2,-1,5,nt
COc1cc2nc(=S)n3[nH]c(COc4ccccc4C)nc3c2cc1OC,19,35,45*,17,12,108
Cc1ccc(/C=N/N=C2/NC(=O)CS2)o1,16,7,6,4,3,100
C#CCN(Cc1ccccc1)S(=O)(=O)C=C,nt,-1,nt,nt,nt,nt
O=C(CCCCCNC(=O)N1CCn2c1nc1ccccc12)NCc1ccc(F)cc1,nt,2,nt,nt,nt,nt
COc1ccc(C(C)=O)cc1COc1ccc(-n2cnnn2)cc1,14,-5,-5,3,4,88
CC1CN(C(=O)c2ccc(COc3ccc4ccccc4c3)o2)CC(C)O1 (stereo unspecified),7,25,-5,0,0,119
O=C(Nc1cccc([N+](=O)[O-])c1)c1[nH]ncc1Cl,18,75*,-16,-6,8,89
Cc1ccccc1N(C(=O)Cc1cccs1)C(C(=O)NCC1CCCO1)c1cccnc1 (stereo unspecified),-2,-1,40,-7,-11,103
CCCCCN(C(=O)CCC(=O)OCC(=O)N1CCCC(C)C1)c1c(N)n(CCCC)c(=O)[nH]c1=O (stereo unspecified),nt,1,nt,nt,nt,nt
Cc1ccnc(NC(=O)c2ccc([N+](=O)[O-])o2)c1,10,5,20,101*,12,99
CC(C)CN(C(=O)CN1CCN(c2ccccc2F)CC1)c1c(N)n(CC(C)C)c(=O)[nH]c1=O,4,0,-18,-1,-6,104
COC(=O)c1c(/N=C/N(C)C)sc2c1CCN(c1ncc(C(F)(F)F)cc1Cl)C2,18,72*,0,3,7,97
CCN(CC)CCn1c(NC(=O)c2ccc(C)cc2)nc2ccccc21,nt,29,nt,nt,nt,nt
Cc1ccc(Nc2nc(=O)c3cccnc3s2)cc1,7,69*,14,-3,0,144*
C#CCOc1ccc(/C=C2/C(=O)ON=C2C)cc1Br,nt,4,nt,nt,nt,nt
N#Cc1cc2c(N)c(C(=O)Nc3ccccc3)sc2nc1N,-10,64*,-23,26,-8,105
CCCCN(C)C(=O)CS(=O)(=O)Cc1nc(-c2cccc(OC)c2)oc1C,19,19,44*,14,13,109
COc1cc(NC(=O)c2ccc(C)cc2)c(OC)cc1NC(=O)CN1CCOCC1,9,30,-4,4,5,118
CCC(Sc1nnnn1-c1ccccc1)C(=O)NC(C)c1ccccc1 (stereo unspecified),15,-2,-4,3,-3,106
N#CC1=C(N)Nc2ncnn2C1c1ccccc1 (stereo unspecified),12,4,-20,-2,2,88
Cc1cccc(NC(=O)CSCC(=O)NCc2ccco2)c1,nt,1,nt,nt,nt,nt
CCCCN(CC)c1nc(-c2ccncc2)nc2ccccc12,6,73*,-19,5,5,100
CCOC(=O)c1cc(S(=O)(=O)N2CCN(C3CCCCC3)CC2)cn1C,nt,2,nt,nt,nt,nt
O=C(NCc1ccc2c3c(cccc13)C(=O)N2)c1cccs1,42*,nt,56*,8,57*,nt
CCOc1ccc(NC(=O)CN(C)C(=O)c2c(C)nn(-c3ccccc3)c2Cl)cc1OCC,nt,7,nt,nt,nt,nt
